This note sets out measurements from ChEMBL document CHEMBL2169747, “Synthesis and biological properties of highly sequence-specific-alkylating N-methylpyrrole-N-methylimidazole polyamide conjugates” (J Med Chem, 2012).

Holding throughout (format): functional
Assay [1] concerns A549. Nature of the assay: Upregulation of BBC3 gene expression in human A549 cells at 26 nM after 12 hrs by microarray analysis relative to control. Summed up: (§1)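 A549 cells (RPMI-1640, 10% heat-inactivated FBS, penicillin/streptomycin, 37 °C, 5% CO2) seeded at 4 × 10^5 per 60 mm dish. Exposed 12 h to conjugate at 21, 26, 34 or 100 nM in medium with 0.1% DMSO, against 0.1% DMSO control. Whole-genome (~25 000 genes) expression profiled by microarray.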

The subject of assay [2] is A549. Nature of the assay: Downregulation of NBEA gene expression in human A549 cells at 26 nM after 12 hrs by microarray analysis relative to control. In outline:
(§2)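 A549 cells, 4 × 10^5 per 60 mm dish, were exposed to conjugate for 12 h in medium with 0.1% DMSO; vehicle control was 0.1% DMSO. Whole human genome (~25 000 genes) expression was profiled by microarray and expression compared with the control.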

For assay [3], the system named is A549. The assay is described as follows: Upregulation of MDM2 gene expression in human A549 cells at 26 nM after 12 hrs by microarray analysis relative to control. In outline: (§3)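 4 ×10^5 A549 cells seeded per 60 mm dish and treated 12 h with conjugate (21, 26, 34 or 100 nM) in medium; control medium contained 0.1% DMSO, with conjugates added as 0.1% DMSO solutions. Whole human genome (~25 000 genes) expression profiled by microarray against the DMSO control. A549 culture: RPMI-1640 with 10% heat-inactivated FBS, penicillin/streptomycin, 37 °C, 5% CO2.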

For assay [4], the system named is A549. The assay is described as follows: Upregulation of HES2 gene expression in human A549 cells at 26 nM after 12 hrs by microarray analysis relative to control. In outline: as §3
Assay [5] concerns A549. The assay is described as follows: Upregulation of SPESP1 gene expression in human A549 cells at 26 nM after 12 hrs by microarray analysis relative to control. In outline: as §3
Assay [6] concerns A549. Nature of the assay: Downregulation of PTPRK gene expression in human A549 cells at 26 nM after 12 hrs by microarray analysis relative to control. In outline: as §1
Assay [7] concerns A549. Nature of the assay: Upregulation of RRAD gene expression in human A549 cells at 26 nM after 12 hrs by microarray analysis relative to control. In outline:
as §3

Assay [8] deals with A549. Nature of the assay: Downregulation of DPYD gene expression in human A549 cells at 34 nM after 12 hrs by microarray analysis relative to control. Summed up: as §2
For assay [9], the system named is A549. Nature of the assay: Downregulation of ZNF291 gene expression in human A549 cells at 34 nM after 12 hrs by microarray analysis relative to control. Summed up: as §1
Assay [10] concerns A549. Nature of the assay: Downregulation of SUPT3H gene expression in human A549 cells at 34 nM after 12 hrs by microarray analysis relative to control. In outline: as §1
Assay [11] relates to A549. The assay is described as follows: Upregulation of BTG2 gene expression in human A549 cells at 34 nM after 12 hrs by microarray analysis relative to control. In outline: as §3
The subject of assay [12] is A549. The assay is described as follows: Downregulation of Q8NBA2 gene expression in human A549 cells at 34 nM after 12 hrs by microarray analysis relative to control. Summed up:
as §1

For assay [13], the system named is A549. The assay is described as follows: Upregulation of NP_997213.1 gene expression in human A549 cells at 34 nM after 12 hrs by microarray analysis relative to control. In outline: as §3
Assay [14] relates to A549. The assay is described as follows: Upregulation of CDKN1A gene expression in human A549 cells at 34 nM after 12 hrs by microarray analysis relative to control. In outline:
as §3

`CC(=O)Nc1cn(C)c(C(=O)Nc2cc(C(=O)Nc3cc(C(=O)NCCC(=O)Nc4cc(C(=O)NCCCC(=O)Nc5cc(C(=O)NCCC(=O)Nc6cn(C)c(C(=O)Nc7ccc8[nH]c(C(=O)N9CC(CCl)c%10c9cc(O)c9ccccc%109)cc8c7)n6)n(C)c5)n(C)c4)n(C)c3)n(C)c2)n1` (racemic): the “fold change (FC)” value was 9.4 in the assay with A549 [1]; 0.339 with A549 [2]; 8.1 in the assay with A549 [3]; 9.4 in the assay on A549 [4]; 11 in the assay on A549 [5]; 0.257 in the assay with A549 [6]. Further, in the assay on A549 [7], the “fold change (FC)” value is 6.
With `CC(=O)Nc1cn(C)c(C(=O)Nc2cn(C)c(C(=O)Nc3cc(C(=O)NCCC(=O)Nc4cc(C(=O)NCCCC(=O)Nc5cn(C)c(C(=O)NCCC(=O)Nc6cn(C)c(C(=O)Nc7ccc8[nH]c(C(=O)N9CC(CCl)c%10c9cc(O)c9ccccc%109)cc8c7)n6)n5)n(C)c4)n(C)c3)n2)n1` (racemic), the “fold change (FC)” value with A549 [8] came to 0.103; with A549 [9], 0.311; in the assay on A549 [10], 0.231; in the assay with A549 [11] it was 9.7; in the assay on A549 [12], 0.276; in the assay with A549 [13], 6. Moreover, the “fold change (FC)” value with A549 [14] came to 7.8.
